Published values gathered from unrelated publications.
Compare with care: the assays were run in different laboratories.
RET V804M: Proto-oncogene tyrosine-protein kinase receptor Ret (RET, Homo sapiens, UniProt P07949, V804M)
RET: Proto-oncogene tyrosine-protein kinase receptor Ret (RET, Homo sapiens, UniProt P07949)
RET M918T: Proto-oncogene tyrosine-protein kinase receptor Ret (RET, Homo sapiens, UniProt P07949, M918T)
RET V804L: Proto-oncogene tyrosine-protein kinase receptor Ret (RET, Homo sapiens, UniProt P07949, V804L)

CNC(=O)[C@@H]1CC[C@@H](n2c(-c3ccc4cnccc4c3)nc3ccc(C(=O)NCc4cccc(C(N)=O)c4)cc32)C1  remaining binding (RET V804M; binding; competition with immobilised ligand; 1 µM): 100%
O=C(Nc1c[nH]nc1C(=O)NC1CCNCC1)c1cc(F)cc(F)c1  remaining binding (RET; binding; competition with immobilised ligand; 1 µM): 100%
Nc1ncc2c(n1)-c1c([nH]c3ccc(C#CC4CC4)cc13)CCCC2  remaining binding (RET; binding; competition with immobilised ligand; 1 µM): 91%
O=C(Nc1cccnn1)N1CCC(=Cc2cccc(Oc3ccc(C(F)(F)F)cn3)c2)CC1  remaining binding (RET; cell-free assay; competition with immobilised ligand; 1 µM): 100%
Cc1cnc(Nc2ccc(C(=O)N3CCC(N4CCCC4)CC3)cc2)nc1-c1cc2ccccc2s1  remaining binding (RET M918T; binding; competition with immobilised ligand; 1 µM): 5.2%
CCN1CCN(Cc2ccc(C(=O)Nc3ccc(C)c(Oc4ccc5c(c4)CC(=O)N5)c3)cc2C(F)(F)F)CC1  remaining binding (RET V804L; binding; competition with immobilised ligand; 1 µM): 99%
c1ccc(N2CCN(Cc3nc4ccccc4[nH]3)CC2)nc1  remaining binding (RET; cell-free assay; competition with immobilised ligand; 1 µM): 100%
FC(F)(F)Oc1cccc(-c2cnc3ccc(-c4ccncc4)nn23)c1  remaining binding (RET; cell-free assay; competition with immobilised ligand; 5 µM): 86%
CN1CCN(c2ccc(Nc3nccc(-c4cccc([N+](=O)[O-])c4)n3)cc2C(F)(F)F)CC1  remaining binding (RET V804L; binding; 10 µM): 41%
O=C(NCCCN1CCOCC1)c1ccc(Nc2nccc(-c3cc4ccccc4s3)n2)cc1  remaining binding (RET V804M; binding; competition with immobilised ligand; 1 µM): 81%
CCCCN(CCCC)C(=O)CN1C[C@@H](c2cc(OC)c3c(c2)OCO3)[C@H](C(=O)O)[C@H]1CC(C)(C)CCC  remaining binding (RET V804L; cell-free assay; competition with immobilised ligand; 1 µM): 100%
C[C@@H]1CCN(c2nccc(-c3cnn4ncccc34)n2)C1  remaining binding (RET V804L; binding; 1 µM): 100%
c1cncc(-c2cccc(Nc3nccc(NC4CCCCC4)n3)c2)c1  remaining binding (RET V804L; binding; competition with immobilised ligand; 10 µM): 10%
N#CC1(c2ccccn2)CCN(Cc2cc(C(=O)N3CCCC3)c(=O)n3ccccc23)CC1  remaining binding (RET M918T; cell-free assay; competition with immobilised ligand; 1 µM): 88%
CC1CCCN1c1nccc(-c2cnn3ncccc23)n1 (stereo not drawn)  remaining binding (RET M918T; binding; 1 µM): 89%
O=C(c1ccc(Nc2ncc(Cl)c(-c3ccc(Cl)s3)n2)cc1)N1CCC(N2CCCC2)CC1  remaining binding (RET M918T; binding; competition with immobilised ligand; 1 µM): 8.4%
C[C@@H](c1ccc(-n2cnc3c(N)ncnc32)cc1)N1CCc2nn(C)c(Cc3ccccc3)c2C1=O  remaining binding (RET V804L; binding; competition with immobilised ligand; 0.1 µM): 99%
Cc1cc(-n2nc(Cc3cc(F)cc(C(F)(F)F)c3)nc2C)ccc1C(N)=O  remaining binding (RET; cell-free assay; competition with immobilised ligand; 1 µM): 96%
CN(C)c1nccc(-c2cnc3ncccn23)n1  remaining binding (RET; binding; 1 µM): 91%
O=C(NCC1CCOCC1)c1n[nH]cc1NC(=O)c1c(F)cccc1F  remaining binding (RET M918T; binding; competition with immobilised ligand; 1 µM): 96%
C[C@@H]1CN(c2cc(-c3nn(C)c4ccc(OC5(C)CC5)cc34)ncn2)C[C@H](C)O1  remaining binding (RET V804L; cell-free assay; competition with immobilised ligand; 1 µM): 72%
O=C(NCCCN1CCOCC1)c1ccc(Nc2ncc(Cl)c(-c3ccc(Cl)s3)n2)cc1  remaining binding (RET M918T; binding; competition with immobilised ligand; 1 µM): 15%
CNC(=O)c1ccc(Nc2ncc(C(F)(F)F)c(NCc3nccnc3N(C)S(C)(=O)=O)n2)cc1  remaining binding (RET V804M; cell-free assay; competition with immobilised ligand; 0.1 µM): 30%
F[C@@H]1CCN(c2nccc(-c3cnn4ncccc34)n2)C1  remaining binding (RET V804M; binding; 1 µM): 72%
CN1CCN(c2ccc(Nc3nccc(-c4ccccc4)n3)cc2C(F)(F)F)CC1  remaining binding (RET V804M; binding; 10 µM): 48%
COc1cnc(Nc2cccc(S(N)(=O)=O)c2)nc1N1CCN(c2ccccc2)C(=O)C1  remaining binding (RET; binding; competition with immobilised ligand; 1 µM): 90%
O=C(N[C@H]1CCCCC/C=C\C2C[C@@]2(C(=O)O)NC(=O)[C@@H]2C[C@@H](Oc3ccncc3)CN2C1=O)OC1CCCC1 (stereo partly drawn)  remaining binding (RET V804M; binding; competition with immobilised ligand; 1 µM): 100%
CN(c1nccc(-c2cnn3ncccc23)n1)C1CC1  remaining binding (RET; binding; 1 µM): 84%
O=C(c1ccc(Nc2ncc(Cl)c(-c3cc4ccccc4s3)n2)cc1)N1CCC(N2CCCC2)CC1  remaining binding (RET V804L; binding; competition with immobilised ligand; 1 µM): 23%
COc1ncc2cc3ccccc3nc2c1C#N  remaining binding (RET V804M; cell-free assay; competition with immobilised ligand; 5 µM): 98%
N[C@@H]1CCN(c2nccc(-c3cnn4ncccc34)n2)C1  remaining binding (RET V804M; binding; 1 µM): 99%
O=C(c1ccc(Nc2nccc(-c3cc4ccccc4s3)n2)cc1)N1CCC(N2CCCC2)CC1  remaining binding (RET V804M; binding; competition with immobilised ligand; 1 µM): 99%
CN(C)c1nccc(-c2cnn3ncccc23)n1  remaining binding (RET V804M; binding; 1 µM): 100%
COc1cnc(Nc2cccc(S(N)(=O)=O)c2)nc1N1CCN(c2ccccc2)CC1  remaining binding (RET M918T; binding; competition with immobilised ligand; 1 µM): 49%
COc1ccnn2ncc(-c3ccnc(N(C)C)n3)c12  remaining binding (RET V804L; binding; 1 µM): 100%
C=CC(=O)N1CCC(C(=O)NCC(=O)N2CCN(c3nc(-c4cnc(N)nc4C(F)F)nc(N4CCOCC4)n3)CC2)CC1  remaining binding (RET M918T; binding; competition with immobilised ligand; 1 µM): 97%
